For data set [1], the target named is Human immunodeficiency virus type 1 integrase (Human immunodeficiency virus 1, UniProt Q7ZJM1). The data set is described as follows: Inhibition of HIV1 integrase strand transfer activity.
Data set [2] deals with Human immunodeficiency virus 1. Nature of the data set: Antiviral activity against HIV1 3B infected in human MT4 cells assessed as inhibition of viral replication after 5 days by MTT assay. It is filed as functional, organism-based. Particulars: Human immunodeficiency virus 1, 3B, MT4, 120 h. Put shortly:
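MT-4 human T lymphoid cells at 1 × 10^5 cells/mL in RPMI 1640 with 10% FBS, penicillin and streptomycin; infected with strain IIIb at multiplicity 0.01, compounds added, 37 °C for 5 days. Viability read by MTT (7.5 mg/mL solution), formazan dissolved in acidic isopropanol with 4% Triton-X, absorbance at 595 nm.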
(In general: Tetrazolium assays rely on reduction of a dye to a coloured formazan, in cell work by metabolically active cells.)

A short description of data set [3]: Selectivity index, ratio of CC50 for human MT4 cells to EC50 for HIV1 3B. It is filed as toxicity, cell-based. A digest of the protocol:
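For EC50, cells were infected with HIV-1 IIIb at multiplicity 0.01 before compound was added; for CC50, cells were uninfected. Viability was read by MTT reduction, with formazan dissolved in acidic isopropanol/4% Triton-X and absorbance at 595 nm.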

The nature of data set [4]: Cytotoxicity against human MT4 cells after 5 days by MTT assay. It is filed as cell-based. A digest of the protocol:
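Uninfected MT-4 cells at 1 × 10^5 cells/mL in RPMI 1640 with 10% FBS, penicillin and streptomycin, exposed to compounds at 37 °C for 5 days. Viability by MTT (7.5 mg/mL solution); formazan taken up in acidic isopropanol containing 4% Triton-X, read at 595 nm.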

Chain of Human immunodeficiency virus type 1 integrase (Q7ZJM1 whole entry): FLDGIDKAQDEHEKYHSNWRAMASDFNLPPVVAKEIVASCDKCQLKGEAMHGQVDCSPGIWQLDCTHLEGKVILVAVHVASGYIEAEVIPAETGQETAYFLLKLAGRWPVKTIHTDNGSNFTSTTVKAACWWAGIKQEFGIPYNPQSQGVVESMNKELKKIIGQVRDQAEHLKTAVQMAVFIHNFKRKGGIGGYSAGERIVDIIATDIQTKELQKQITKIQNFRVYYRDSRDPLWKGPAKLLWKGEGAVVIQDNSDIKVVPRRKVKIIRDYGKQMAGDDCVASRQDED

With `COc1cc2c(cc1Cc1cccc(Cl)c1F)c(=O)c(C(=O)O)cn2[C@H](CO)C(C)(C)C`, in data set [1], the IC50 (commonly the midpoint of a concentration-inhibition curve) is 5.8 nM. The EC50 – broadly, the concentration giving half of the maximal effect – in data set [2] was found to be 0.6 nM. Moreover, the selectivity ratio in data set [3] was more than 4000. For the same molecule, in data set [4], it took 3400 nM to reach half-maximal cytotoxicity (CC50 at 120 h).
